Activity calls are given as the source filed them. The rule behind the calls is not given here.
Columns and labels:
[1] = system: Clostridium botulinum; test: Zinc chelating activity mediated inhibition of Clostridium botulinum BoNT/A1 LC (1 to 425 residues) activity using SNAPtide as substrate at 50 uM incubated with enzyme for 30 mins followed by substrate addition and measured for 20 mins by FRET assay relative to control; settings: time 50.0 min
Outline: (§1)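 Enzyme was truncated BoNT/A1 LC (1–425) at 10 nM final, incubated with compound for 30 min at 25 °C in 40 mM HEPES pH 7.4 with 0.01% Triton X-100. SNAPtide substrate followed at 3.8 µM final. Fluorescence rate (ex 490/em 523 nm) read immediately for 20 min. Technical and experimental triplicate.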

[2] = Zinc chelating activity mediated inhibition of Clostridium botulinum BoNT/A1 LC (1 to 425 residues) activity using SNAPtide as substrate incubated with enzyme for 30 mins followed by substrate addition and measured for 20 mins by FRET assay relative to control; outline: as §1
[3] = Zinc chelating activity mediated inhibition of Clostridium botulinum Hall A hyper BoNT/A1activity assessed as inhibition of BoNT/A1-induced neurotoxicity in hIPSC derived GABA neurons by measuring protection against SNAP-25 cleavage incubated for 30 mins post BoNT/A1 addition and measured at 7 hrs post-toxin addition by Western blot analysis
[4] = system: Clostridium botulinum; test: Zinc chelating activity mediated inhibition of Clostridium botulinum BoNT/A1 LC (1 to 425 residues) activity using SNAPtide as substrate at 1 mM incubated with enzyme for 30 mins followed by substrate addition and measured for 20 mins by FRET assay relative to control; settings: time 50.0 min; outline: as §1
[5] = system: Clostridium botulinum; test: Selectivity index, ratio of IC50 for zinc chelation-mediated inhibition of Clostridium botulinum Hall A hyper BoNT/A1 activity assessed as protection against SNAP-25 cleavage in hIPSC-derived GABA neurons to IC50 for zinc chelation-mediated inhibition of Clostridium botulinum BoNT/A1 LC (1 to 425 residues)
[6] = Selectivity index, ratio of IC50 for zinc chelation-mediated inhibition of Clostridium botulinum BoNT/A1 LC (1 to 425 residues) to IC50 for MMP19 (unknown origin); format: toxicity
[7] = Selectivity index, ratio of IC50 for zinc chelation-mediated inhibition of Clostridium botulinum BoNT/A1 LC (1 to 425 residues) to IC50 for MMP13 (unknown origin); format: toxicity
[8] = Selectivity index, ratio of IC50 for zinc chelation-mediated inhibition of Clostridium botulinum BoNT/A1 LC (1 to 425 residues) to IC50 for MMP8 (unknown origin); format: toxicity
[9] = Selectivity index, ratio of IC50 for zinc chelation-mediated inhibition of Clostridium botulinum BoNT/A1 LC (1 to 425 residues) to IC50 for MMP7 (unknown origin); format: toxicity
[10] = Selectivity index, ratio of IC50 for zinc chelation-mediated inhibition of Clostridium botulinum BoNT/A1 LC (1 to 425 residues) to IC50 for MMP3 (unknown origin); format: toxicity
[11] = Selectivity index, ratio of IC50 for zinc chelation-mediated inhibition of Clostridium botulinum BoNT/A1 LC (1 to 425 residues) to IC50 for MMP2 (unknown origin); format: toxicity
[12] = Selectivity index, ratio of IC50 for zinc chelation-mediated inhibition of Clostridium botulinum BoNT/A1 LC (1 to 425 residues) to IC50 for MMP1 (unknown origin); format: toxicity
[13] = system: Clostridium botulinum; test: Competitive active site zinc chelating activity mediated inhibition of Clostridium botulinum BoNT/A1 LC (1 to 425 residues) activity at 0.1 to 10 uM using SNAPtide as substrate incubated with enzyme for 30 mins in presence of DCHA followed by substrate addition and measured for 20 mins by FRET assay; settings: dose 0.1-10 µM, time 50.0 min
Outline: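 BoNT/A1 LC (1–425), 10 nM final, preincubated with compound for 30 min at room temperature in 40 mM HEPES pH 7.4 with 0.01% Triton X-100. SNAPtide added to 3.8 µM final. Fluorescence rate (ex 490/em 523 nm) read for 20 min. Technical and experimental triplicate.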

Structure (SMILES) | inhibition [1] | IC50 [2] | also measured
Cc1c(O)c(=S)ccn1Cc1ccc(F)cc1 | 64% | – | –
COc1ccccc1Cn1ccc(=S)c(O)c1C | 71% | – | –
Cc1c(O)c(=S)ccn1-c1ccc(N)cc1 | 16% | – | –
Cc1c(O)c(=S)ccn1CCc1ccc(Cl)cc1 | – | 1.9 µM | –
Cc1c(O)c(=S)ccn1CC12CC3CC(CC(C3)C1)C2 | – | 4.9 µM | –
Cc1c(O)c(=S)ccn1Cc1ccc(O)cc1 | – | > 50 µM | –
COc1ccc(CCn2ccc(=S)c(O)c2C)cc1 | 57% | – | –
Cc1ccc(Cn2ccc(=S)c(O)c2C)cc1 | – | 5 µM | –
Cc1ccc(CCn2ccc(=S)c(O)c2C)cc1C | – | 2.8 µM | –
Cc1c(O)c(=S)ccn1Cc1ccc([N+](=O)[O-])cc1 | – | 3 µM | IC50 [3]: 100 µM
COc1ccc(-n2ccc(=S)c(O)c2C)cc1OC | 12% | – | –
CCOc1ccc(-n2ccc(=S)c(O)c2C)cc1 | 80% | – | –
Cc1c(O)c(=S)ccn1-c1ccc(N2CCOCC2)cc1 | 0% | – | –
Cc1c(O)c(=S)ccn1Cc1ccc(-c2ccc3ccccc3c2)cc1 | 60% | – | –
c1cnc2c(c1)ccc1cccnc12 | – | – | inhibition [4]: > 95%
Cc1c(O)c(=S)ccn1CCc1ccc(-c2ccccc2)cc1 | – | 1.8 µM | Ratio IC50 [5]: 7; IC50 [3]: 13 µM; Ratio IC50 [6]: 2; Ratio IC50 [7]: 2; Ratio IC50 [8]: 2; Ratio IC50 [9]: 2; Ratio IC50 [10]: 2; Ratio IC50 [11]: 2; Ratio IC50 [12]: 2; Activity [13]: Active
COc1ccc(Cn2ccc(=S)c(O)c2C)cc1 | – | 31.9 µM | –
Cc1c(O)c(=S)ccn1-c1ccc(F)cc1 | 37% | – | –
CCc1c(O)c(=S)ccn1CC | – | – | inhibition [4]: > 95%
Cc1c(O)c(=S)ccn1-c1ccc(F)c(C(F)(F)F)c1 | 0% | – | –
Cc1c(O)c(=S)ccn1Cc1ccc(-c2ccc(Cl)cc2)cc1 | – | 1.3 µM | IC50 [3]: 31 µM

Structure (SMILES) | inhibition [1] | IC50 [2] | also measured
Cc1c(O)c(=S)ccn1CCc1ccccc1 | 48% | – | –
O=C(O)c1cccc(C(=O)O)n1 | – | – | inhibition [4]: > 95%
Cc1c(O)c(=S)ccn1Cc1ccc(-c2ccc(F)cc2)cc1 | – | 1.4 µM | IC50 [3]: 33 µM
O=C(O)c1ccc2cccc(O)c2n1 | – | – | inhibition [4]: > 95%
CCn1ccc(=S)c(O)c1C | – | – | inhibition [4]: > 95%
Cc1ccc(CCn2ccc(=S)c(O)c2C)cc1 | 81% | 3.2 µM | –
COc1cccc(CCn2ccc(=S)c(O)c2C)c1 | 62% | – | –
Cc1c(O)c(=S)ccn1Cc1ccc(Cl)cc1Cl | – | > 50 µM | –
Cc1c(O)c(=S)ccn1Cc1ccccc1 | 55% | – | –
Cc1c(O)c(=S)ccn1-c1ccc(Nc2ccccc2)cc1 | 14% | – | –
Cc1c(O)c(=S)ccn1Cc1ccc(-c2ccc(F)c(F)c2)cc1 | – | 1.8 µM | IC50 [3]: 39 µM
Cc1c(O)c(=S)ccn1-c1cc(C(F)(F)F)cc(C(F)(F)F)c1 | 0% | – | –
Cc1c(O)c(=S)ccn1Cc1ccc(Br)cc1 | – | 2.2 µM | –
Cc1c(O)c(=S)ccn1CCc1ccc(Cl)cc1Cl | – | 1.6 µM | IC50 [3]: 200 µM
Cc1c(O)c(=S)ccn1Cc1ccc(Cl)cc1 | – | 11.3 µM | –
Cc1c(O)c(=S)ccn1C | – | – | inhibition [4]: > 95%
Cc1c(O)c(=S)ccn1Cc1cccnc1 | 52% | – | –
Cc1c(O)c(=S)ccn1CCC12CC3CC(CC(C3)C1)C2 | – | > 50 µM | –
Cc1c(O)c(=S)ccn1Cc1ccc(-c2ccc3c(c2)OCO3)cc1 | – | 1.4 µM | IC50 [3]: 51 µM
Cc1ccc(CCn2ccc(=S)c(O)c2C)c(C)c1 | – | 1.7 µM | –
COc1cccc(Cn2ccc(=S)c(O)c2C)c1 | 65% | – | –

From ChEMBL document CHEMBL4673198, “Identification of 3-hydroxy-1,2-dimethylpyridine-4(1H)-thione as a metal-binding motif for the inhibition of botulinum neurotoxin A” (RSC Med Chem, 2021)
